Active and inactive are the calls of the source. The calls are words filed in the database; no cut-off is given here. Square brackets hold non-standard residues; d marks the D form. Peptide text beside a SMILES is read from it. * marks the point of attachment. Bpa = N[C@@H](Cc1ccc(C(=O)c2ccccc2)cc1)C(=O)O; Bip = N[C@@H](Cc1ccc(-c2ccccc2)cc1)C(=O)O; Dip = N[C@H](C(=O)O)C(c1ccccc1)c1ccccc1; 1Nal = N[C@@H](Cc1cccc2ccccc12)C(=O)O; Bta = N[C@@H](Cc1csc2ccccc12)C(=O)O; Acetyl(2-thienyl) = O=C(Cc1cccs1)*
What was measured:
[1] = test system: Serum; test: Drug level in rat serum treated with (S)-2-((S)-2-((S)-1-((S)-2-((S)-2-((S)-3-(1H-indol-3-yl)-2-(2-(thiophen-2-yl)acetamido)propanamido)-3-(1H-indol-2-yl)propanamido)-5-guanidinopentanoyl)pyrrolidine-2-carboxamido)-5-guanidinopentanamido)succinamide at 1 mM after 120 mins by RP-HPLC analysis; type: ADME, cell-free; details: 2 h, 1000 µM
[2] = target: T1, Neuromedin-U receptor 1 (Mus musculus, UniProt O55040); test: Agonist activity at mouse NMUR1 expressed in HEK293 cells assessed as induction of calcium mobilization after 18 hrs by Fluo-4 AM dye based FLIPR assay; type: functional, cell-based
T1 sequence (O55040 whole entry): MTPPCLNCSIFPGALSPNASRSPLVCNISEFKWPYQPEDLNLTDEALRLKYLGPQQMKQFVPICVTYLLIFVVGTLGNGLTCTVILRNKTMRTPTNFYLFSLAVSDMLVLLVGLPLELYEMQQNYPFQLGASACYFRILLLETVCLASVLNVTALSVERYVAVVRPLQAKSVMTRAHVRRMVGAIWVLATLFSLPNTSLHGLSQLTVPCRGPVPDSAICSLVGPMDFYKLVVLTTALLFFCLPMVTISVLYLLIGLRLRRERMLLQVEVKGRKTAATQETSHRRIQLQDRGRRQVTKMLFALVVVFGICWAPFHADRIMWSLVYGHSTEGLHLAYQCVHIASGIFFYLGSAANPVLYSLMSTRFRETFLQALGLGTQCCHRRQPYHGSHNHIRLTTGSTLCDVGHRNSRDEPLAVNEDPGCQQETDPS

[3] = species: Rattus norvegicus; test: Stability in rat serum at 1 mM at 120 mins by RP-HPLC/MS analysis
[4] = target: Neuromedin-U receptor 2 (Homo sapiens) (UniProt Q9GZQ4); test: Agonist activity at human NMUR2 expressed in CHO cells assessed as induction of Ca2+ flux at 10 nM after 18 hrs by Fluo-4 AM dye based FLIPR assay relative to NMU; type: functional, cell-based
Outline: (§1)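 Human NMUR1 or NMUR2 stably expressed in CHO cells was assayed by Fluo-4 AM (4 μM, 40 min) FLIPR calcium flux, with cells seeded 18 h before. Peptides were tested at single concentrations of 0.1, 10 or 100 nM. Maximal response is expressed as % of hNMU at 1000 nM (=100%).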

[5] = target: T2, Neuromedin-U receptor 1 (Homo sapiens) (UniProt Q9HB89); test: Agonist activity at human NMUR1 expressed in CHO cells assessed as induction of Ca2+ flux at 0.1 nM after 18 hrs by Fluo-4 AM dye based FLIPR assay relative to NMU; type: functional, cell-based; outline: as §1
T2 sequence (whole entry): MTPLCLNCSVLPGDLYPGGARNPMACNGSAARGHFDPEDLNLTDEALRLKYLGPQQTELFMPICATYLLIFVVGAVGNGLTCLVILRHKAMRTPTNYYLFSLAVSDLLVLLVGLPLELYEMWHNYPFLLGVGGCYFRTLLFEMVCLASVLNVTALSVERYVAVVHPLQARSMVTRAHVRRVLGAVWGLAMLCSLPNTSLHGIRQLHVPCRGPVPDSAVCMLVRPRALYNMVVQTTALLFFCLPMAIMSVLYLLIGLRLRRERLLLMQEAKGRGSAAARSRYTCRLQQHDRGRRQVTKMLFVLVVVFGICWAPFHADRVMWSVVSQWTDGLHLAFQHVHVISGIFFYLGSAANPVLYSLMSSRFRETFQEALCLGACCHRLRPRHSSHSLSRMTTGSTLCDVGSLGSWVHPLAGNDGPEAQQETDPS

[6] = target: T2, Neuromedin-U receptor 1 (Homo sapiens); test: Agonist activity at human NMUR1 expressed in CHO cells assessed as induction of Ca2+ flux at 0.1 to 10 nM after 18 hrs by Fluo-4 AM dye based FLIPR assay relative to NMU; type: functional, cell-based; outline: as §1
[7] = target: T2, Neuromedin-U receptor 1 (Homo sapiens); test: Agonist activity at human NMUR1 expressed in CHO cells assessed as induction of Ca2+ flux at 100 nM after 18 hrs by Fluo-4 AM dye based FLIPR assay relative to NMU; type: functional, cell-based; outline: as §1
[8] = target: Neuromedin-U receptor 2 (Homo sapiens) (UniProt Q9GZQ4); test: Agonist activity at human NMUR2 expressed in CHO cells assessed as induction of Ca2+ flux at 100 nM after 18 hrs by Fluo-4 AM dye based FLIPR assay relative to NMU; type: functional, cell-based; outline: as §1

Sequence of Neuromedin-U receptor 2 (Homo sapiens) (Q9GZQ4 whole entry): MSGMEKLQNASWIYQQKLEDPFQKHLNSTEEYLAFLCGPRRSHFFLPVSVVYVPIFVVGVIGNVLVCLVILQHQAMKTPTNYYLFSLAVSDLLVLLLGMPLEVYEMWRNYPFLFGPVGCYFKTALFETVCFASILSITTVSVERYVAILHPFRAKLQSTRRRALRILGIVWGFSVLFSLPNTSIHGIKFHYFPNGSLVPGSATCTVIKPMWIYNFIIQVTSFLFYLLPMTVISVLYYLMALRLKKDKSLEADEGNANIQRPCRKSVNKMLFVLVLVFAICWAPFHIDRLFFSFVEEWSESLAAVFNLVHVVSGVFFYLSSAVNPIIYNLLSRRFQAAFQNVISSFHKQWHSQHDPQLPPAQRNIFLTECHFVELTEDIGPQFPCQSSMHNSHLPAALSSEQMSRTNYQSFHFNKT

In the case of `O=C(Cc1cccs1)N[C@@H](Cc1c[nH]c2ccccc12)C(=O)N[C@@H](Cc1c[nH]c2ccccc12)C(=O)O`, the Drug metabolism [1] is reported as “Metabolite_Detected”.
`CC(C)C[C@H](NC(=O)[C@H](Cc1ccccc1)NC(=O)[C@H](Cc1ccc(O)cc1)NC(=O)CNC(=O)[C@H](CCCCN)NC(=O)[C@H](CO)NC(=O)[C@H](CCC(N)=O)NC(=O)CNC(=O)[C@@H](NC(=O)[C@H](CO)NC(=O)[C@@H]1CCCN1C(=O)[C@H](CO)NC(=O)[C@H](CCC(N)=O)NC(=O)[C@H](Cc1ccc(O)cc1)NC(=O)[C@H](CCC(=O)O)NC(=O)[C@H](C)NC(=O)[C@H](CCCCN)NC(=O)[C@@H](N)Cc1ccccc1)C(C)C)C(=O)N[C@@H](Cc1ccccc1)C(=O)N[C@@H](CCCNC(=N)N)C(=O)N1CCC[C@H]1C(=O)N[C@@H](CCCNC(=N)N)C(=O)N[C@@H](CC(N)=O)C(N)=O` (H-FKAEYQSPSVGQSKGYFLFRPRN-NH2) was tested, and the EC50 [2] was 420 pM.
`N=C(N)NCCC[C@H](NC(=O)[C@@H]1CCCN1C(=O)[C@H](CCCNC(=N)N)NC(=O)[C@H](Cc1c[nH]c2ccccc12)NC(=O)[C@H](Cc1c[nH]c2ccccc12)NC(=O)Cc1cccs1)C(=O)O` ({Acetyl(2-thienyl)}-WWRPR-OH) was tested, and the remaining at 2 h, 1000 µM [3] was 52% and the Drug metabolism [1] was “Metabolite_Detected”.
In the case of `COc1ccc(C[C@H](NC(=O)[C@H](Cc2c[nH]c3ccccc23)NC(=O)Cc2cccs2)C(=O)N[C@@H](CCCNC(=N)N)C(=O)N2CCC[C@H]2C(=O)N[C@@H](CCCNC(=N)N)C(=O)N[C@@H](CC(N)=O)C(N)=O)cc1` ({Acetyl(2-thienyl)}-WY(Me)RPRN-NH2), the Activity [4] is reported as “inactive”.
`N=C(N)NCCC[C@H](NC(=O)[C@@H]1CCCN1C(=O)[C@H](CCCNC(=N)N)NC(=O)[C@H](Cc1cccc2ccccc12)NC(=O)[C@H](Cc1c[nH]c2ccccc12)NC(=O)Cc1cccs1)C(=O)N[C@@H](CC(N)=O)C(N)=O` ({Acetyl(2-thienyl)}-W[1Nal]RPRN-NH2) was tested, and the Activity [4] was “inactive”.
`N=C(N)NCCC[C@H](NC(=O)[C@@H]1CCCN1C(=O)[C@H](CCCNC(=N)N)NC(=O)[C@H](Cc1ccc(-c2ccccc2)cc1)NC(=O)[C@H](Cc1c[nH]c2ccccc12)NC(=O)Cc1cccs1)C(=O)N[C@@H](CC(N)=O)C(N)=O` ({Acetyl(2-thienyl)}-W[Bip]RPRN-NH2) was tested, and the Activity [4] was “inactive” and the Activity [5] was “Active”.
For `N=C(N)NCCC[C@H](NC(=O)[C@@H]1CCCN1C(=O)[C@H](CCCNC(=N)N)NC(=O)[C@H](Cc1ccc(C(=O)c2ccccc2)cc1)NC(=O)[C@H](Cc1c[nH]c2ccccc12)NC(=O)Cc1cccs1)C(=O)N[C@@H](CC(N)=O)C(N)=O` ({Acetyl(2-thienyl)}-W[Bpa]RPRN-NH2), the Activity [4] was “inactive” and the Activity [5] was “Active”.
In the case of `N=C(N)NCCC[C@H](NC(=O)[C@@H]1CCCN1C(=O)[C@H](CCCNC(=N)N)NC(=O)[C@H](Cc1csc2ccccc12)NC(=O)[C@H](Cc1c[nH]c2ccccc12)NC(=O)Cc1cccs1)C(=O)N[C@@H](CC(N)=O)C(N)=O` ({Acetyl(2-thienyl)}-W[Bta]RPRN-NH2), the Activity [6] is reported as “Active”.
In the case of `N=C(N)NCCC[C@H](NC(=O)[C@@H]1CCCN1C(=O)[C@H](CCCNC(=N)N)NC(=O)[C@@H](NC(=O)[C@H](Cc1c[nH]c2ccccc12)NC(=O)Cc1cccs1)C(c1ccccc1)c1ccccc1)C(=O)N[C@@H](CC(N)=O)C(N)=O` ({Acetyl(2-thienyl)}-W[Dip]RPRN-NH2), the Activity [7] is reported as “inactive” and the Activity [8] is reported as “inactive”.

— ChEMBL document CHEMBL4014341, “Discovery of a Human Neuromedin U Receptor 1-Selective Hexapeptide Agonist with Enhanced Serum Stability” (J Med Chem, 2017)
